Experimental data gathered from unrelated publications.
Compare with care: the assays were run in different laboratories.
Target: Phosphatidylinositol 4,5-bisphosphate 3-kinase catalytic subunit beta isoform (PIK3CB, Homo sapiens, UniProt P42338)

Compound | observed | technique | concentration | remaining binding [%]
F[C@@H]1CCN(c2nccc(-c3cnn4ncccc34)n2)C1 | binding |  | 1 µM | 100
CN(C)C(=O)Cn1cc(-c2nc(C3(c4ccc(-c5cnc(N)nc5)cc4)CC3)no2)cn1 | cell-free assay | competition with immobilised ligand | 1 µM | 96
c1cncc(-c2cccc(Nc3nccc(NC4CCCCC4)n3)c2)c1 | binding | competition with immobilised ligand | 10 µM | 100
CN(c1nccc(-c2cnn3ncccc23)n1)C1CC1 | binding |  | 1 µM | 100
O=C(Nc1c[nH]nc1C(=O)NC1CCNCC1)c1cc(F)cc(F)c1 | binding | competition with immobilised ligand | 1 µM | 100
C=CC(=O)N1CCC(C(=O)NCC(=O)N2CCN(c3nc(-c4cnc(N)nc4C(F)F)nc(N4CCOCC4)n3)CC2)CC1 | binding | competition with immobilised ligand | 1 µM | 0.05
C[C@@H]1CN(c2cc(-c3n[nH]c4ccc(OC5(C)CC5)cc34)ncn2)C[C@H](C)O1 | cell-free assay | competition with immobilised ligand | 0.1 µM | 59
Cc1cnc(Nc2ccc(C(=O)N3CCC(N4CCCC4)CC3)cc2)nc1-c1cc2ccccc2s1 | binding | competition with immobilised ligand | 1 µM | 99
COc1cnc(Nc2cccc(S(N)(=O)=O)c2)nc1N1CCN(c2ccccc2)CC1 | binding | competition with immobilised ligand | 1 µM | 86
Nc1c(C(=O)NCc2ccc(C(=O)NCCCC3CCCCC3)cc2)cnn1-c1ccccc1 | cell-free assay | competition with immobilised ligand | 0.1 µM | 100
COc1ccnn2ncc(-c3ccnc(N(C)C)n3)c12 | binding |  | 1 µM | 75
COc1ncc2cc3ccccc3nc2c1C#N | cell-free assay | competition with immobilised ligand | 5 µM | 100
CN(C)c1nccc(-c2cnn3ncccc23)n1 | binding |  | 1 µM | 50
COc1cc(-c2cn(C3CCc4ccccc4N(CC(F)(F)F)C3=O)nn2)ccc1-n1ccc(C)n1 (centres unmarked) | cell-free assay | competition with immobilised ligand | 1 µM | 100
Cc1cnn2ncc(-c3ccnc(N(C)C)n3)c2c1 | binding |  | 1 µM | 74
COc1ccc2c(O[C@@H]3C[C@H]4C(=O)N[C@]5(C(=O)O)CC5/C=C\CCCCC[C@H](NC(=O)OC5CCCC5)C(=O)N4C3)cc(-c3csc(NC(=O)C(C)C)n3)nc2c1C (some centres unmarked) | cell-free assay | competition with immobilised ligand | 1 µM | 62
O=C(NCCCN1CCOCC1)c1ccc(Nc2nccc(-c3cc4ccccc4s3)n2)cc1 | binding | competition with immobilised ligand | 1 µM | 100
N[C@H]1CCN(c2nccc(-c3cnn4ncccc34)n2)C1 | binding |  | 1 µM | 100
CS(=O)(=O)c1cc(C2(NC(=O)c3cncc4c3cnn4-c3ccc(F)cc3)CC2)ccn1 | cell-free assay | competition with immobilised ligand | 1 µM | 100
O=C(c1ccc(Nc2ncc(Cl)c(-c3ccc(Cl)s3)n2)cc1)N1CCC(N2CCCC2)CC1 | binding | competition with immobilised ligand | 1 µM | 100
